# STAT1 blocker: STAT1 signaling inhibitors, primary screen, cell-based, HTS, luciferase reporter; 0.35% of 200,000 active; inhibition, % at 5.5 µM; NIH 3T3 STAT1-luciferase reporter, IFN-gamma, luminescence;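 active means inhibition above a set limit, the mean inhibition across all tested compounds plus 3 SD, cut at about 34% in these data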;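 further: 0% = IFN-gamma with DMSO and 100% = IFN-gamma with 300 µM nifuroxazide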
# STAT3 inh: IL-6 driven STAT3 reporter inhibitors, primary screen, U3A cells, luciferase, luminescence, MLSCN library | IL-6 STAT3-luciferase reporter; host cell line lacks STAT1 | inhibition, % at 5.5 µM | 0.89% of 190,000 active | AID 862, 2007;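 active means inhibition above the mean inhibition across all screened compounds plus 3 SD, cut at about 44% in these data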;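 further: 0% = DMSO only wells and 100% = 100 µM nifuroxazide control wells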
# HSV replic up: enhancers of HSV replication in host cells, fold increase, host cell viability. HSV replication augmentation in cells. AID 1956, 2009. maximum fold increase. 0.005% of 220,000 active; in the data active means maximum fold increase above about 1.5; inconclusive means no clear call, values can overlap the other calls; tested in PC3 cells
# KCC2 mod: KCC2 cotransporter modulators, thallium flux, primary screen, cell-based, HEK293 KCC2, FluoZin-2 fluorescence, MLSMR. B-score of Tl+ flux slope (higher = more flux/activation; lower = inhibition) at 10 µM. KCC2 cells, thallium flux FluoZin-2 fluorescence. 2.2% of 190,000 active;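 active means thallium flux slope and its plate-corrected score both differing from the plate sample mean at a set confidence after two filtering rounds, in either direction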;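 further: slope of fluorescence scaled to starting intensity during 10 to 20 s after thallium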
# STAT1 activator: STAT1 signaling activators, primary screen, cell-based, HTS, luciferase reporter; 2.6% of 200,000 active; AID 932, 2007; activation (% of control), % at 5.5 µM; NIH 3T3 STAT1-luciferase reporter, IFN-gamma, luminescence; 100% = IFN-gamma alone, no compound;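 active means activation above the screen-wide mean activation plus 3 SD, cut at about 130% in these data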;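 further: raw ratio to IFN-gamma control signal so 100% means no change and 0% no light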
# STAT3 activator: IL-6 driven STAT3 reporter potentiators, primary screen, U3A cells, luciferase, luminescence, MLSCN library | IL-6 STAT3-luciferase reporter; 100% = signal with IL-6 EC80 alone | 0.91% of 190,000 active | activation (% of control), % at 5.6 µM;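 active means activation above the screen-wide mean of compound activation plus 3 SD, cut at about 130% in these data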;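 further: 0% = background luminescence of wells with medium and substrate only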
#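 Test system: human U3A cells carrying STAT3-luciferase construct; control set: IL-6-only wells as 100% reference; timing: compound pre-incubation 1 h before IL-6, then 6 h stimulation at 37 °C; also added: IL-6 stimulus at 33 ng/mL final; evaluation: % activation versus median of IL-6-stimulated wells; detection: reporter luminescence signal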
# STAT1 act conf: STAT1 signaling activators, confirmation, cell-based, HTS, luciferase reporter; shares compounds with STAT1 activator; NIH 3T3 STAT1-luciferase reporter, IFN-gamma potentiation, luminescence; 100% = IFN-gamma EC80 alone, no compound; activation (% of control), % at 5.7 µM; 97% of 1,200 active; AID 1262, 2008;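 active means activation above a set limit carried over from the earlier primary STAT1 screen, cut at about 140% in these data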;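 further: simple ratio to median IFN-gamma plus DMSO wells so 0% means no light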
# NFkB act: NF-kB reporter activators, TNF-alpha stimulated, counter-screen for STAT1 activator project, cell-based, HEK293T, luciferase luminescence | shares compounds with STAT1 activator | 100% = TNF-alpha with vehicle only | activation (% of control), % at 5.7 µM | 43% of 1,200 active | AID 1306, 2008;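 active means activation above the mean of solvent-only control wells plus 3 SD, set per campaign, cut at about 130% in these data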;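 further: TNF-alpha given at a submaximal dose yielding about 80% of full reporter signal; values are well signal over median control so 100% means no change and 0% no light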
# STAT3 act STAT1c: STAT3 reporter activation by STAT1 hits, confirmation, counter-screen for STAT1 activator project, U3A cells, luciferase, luminescence | shares compounds with STAT1 activator | IL-6; cells lack STAT1; 100 = IL-6 alone, no compound effect | activation (% of control), % at 5.7 µM | 46% of 1,200 active | AID 1316, 2008;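 active means activation above the solvent-only control well mean plus 3 SD, set per plate batch, cut at about 110% in these data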;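 further: 0% = no luminescence and 100% = median IL-6 plus DMSO wells; higher means more STAT3 reporter activation so hits are non-selective activators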
# Active calls of the source: *; i = inactive; ? = inconclusive; . = not tested or not shown. Shown are actives, neighbours in structure and some others; about 5.5% of the full set was active somewhere.
SMILES,STAT1 blocker,STAT3 inh,HSV replic up,KCC2 mod,STAT1 activator,STAT3 activator,STAT1 act conf,NFkB act,STAT3 act STAT1c
O=C(NCCc1ccccc1)C(=O)NCc1ccncc1,-4.4,-1.3,i,0,104.3,99.7,.,.,.
O=C(COc1ccc2ccccc2c1)NNC(=O)c1ccc([N+](=O)[O-])cc1,0.9,-6.2,i,-2.79,97.2,108.4,.,.,.
CC(NC(=O)COC(=O)Cc1ccc(-c2ccccc2)cc1)c1ccccc1 (stereo unspecified),16.1,-11.6,i,-2.64,86.8,107.2,.,.,.
Cc1cc(C(=O)Nc2sc3c(c2C#N)CCC(C)C3)cs1 (stereo unspecified),-57.1,4.3,i,-1.23,152.4*,99.3,198.7*,141.2*,114.4*
COc1ccc2oc(=Nc3ccccc3)c(-c3nc4ccccc4[nH]3)cc2c1,-67.6,-26.9,i,0.0842,161.2*,129.8,164.4*,124.5,137.9*
Cc1cc(C(F)(F)F)c(C#N)c(SCC(=O)Nc2nc3ccccc3s2)n1,-59.7,-21.3,?,0,152.4*,120.4,260.9*,125.6,192.8*
C/C(=N\NC(=O)c1nn(C)c(C)c1Br)c1ccc(NC(=O)c2ccoc2C)cc1,-86.9,28.0,i,-0.267,179.3*,81.4,119.0,114.5,88.7
Cc1ccc(NC(=O)c2noc3c2CCCCC3)cc1C,-109.2,34.7,.,-0.0478,198.2*,74.3,270.7*,122.2,96.3
COc1ccc(-n2c(=O)c3c4c(sc3n3c(=S)[nH]nc23)CCCC4)cc1,-1.5,-5.8,i,-1.46,101.4,107.1,.,.,.
COc1cccc(OC)c1C(=O)Nc1ccc2c(c1)OCCO2,-0.4,-1.6,i,0.493,100.4,103.6,.,.,.
CCN1C/C(=C/c2ccc(OC)c(O)c2)C(=O)/C(=C/c2ccc(OC)c(O)c2)C1,-253.6,4.4,i,0.371,335.2*,99.6,108.7,137.8*,96.6
O=C(Nc1cccc(Cl)c1)c1cnn2cccnc12,-59.4,-24.4,i,-1.54,157.1*,123.2,177.9*,130.3,122.8*
COc1ccccc1-c1noc(-c2ccccc2C(=O)Nc2ccccc2)n1,-6.6,-5.7,i,.,106.1,108.9,.,.,.
c1ccc2c(c1)CCN(c1nc3cc4c(cc3s1)OCO4)C2,-87.7,21.5,i,0.144,180.2*,85.8,260.8*,136.4*,106.6
Clc1c(-c2ccccc2)nnn1-c1ccccc1,-86.7,-6.6,i,-0.953,176.6*,110.1,209.0*,136.6*,106.9
COc1cccc(C(=O)c2c(C)c(CCC#N)n3ccccc23)c1,11.4,0.1,i,0.426,88.3,104.0,.,.,.
Cc1ccc(-c2csc(N/N=C/c3ccco3)n2)cc1,-16.9,25.9,i,-4.18,115.5,80.5,.,.,.
Cc1nc(-c2ccc(NC(=O)c3ccccc3C)cc2)cs1,-67.8,17.1,i,-0.567,159.4*,88.7,178.5*,125.2,93.7
Cc1ccc(NC(=S)NNC(=S)Nc2cccc(C(F)(F)F)c2)cc1,.,.,i,.,.,.,.,.,.
Fc1ccc2nc(Nc3nc4cc5c(cc4s3)OCCO5)sc2c1,-74.0,3.6,i,1.18,165.9*,96.9,194.1*,125.0,104.6

# Screens from PubChem BioAssay.
